SENP6 inh: SENP6 protease inhibitors, primary screen, biochemical, luminescence, uHTS; Recombinant SENP6 catalytic domain, aminoluciferin luminescence; inhibition, % at 10 µM; 1.8% of 330,000 active; AID 2599, 2010;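 active = inhibition above about 50% at the single tested dose, limit read from the data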
HSP90 refold inh: HSP90 inhibitors, primary screen, cell lysate, luminescence; Rabbit reticulocyte lysate, luciferase refolding luminescence, 3 h; AID 1789, 2009; inhibition, % at 5.6 µM; 0.91% of 290,000 active;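 active = inhibition above the screen-wide mean plus 3 SD, computed separately per campaign, cut at about 16% in these data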;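 also: inhibitors lower the luminescence because luciferase stays unfolded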
SENP8 block-1: SENP8 protease inhibitors, primary screen, biochemical, luminescence; Sentrin-specific protease 8 (Homo sapiens), Q96LD8; purified SENP8, Z-RLRGG-aminoluciferin cleavage; inhibition, % at 10 µM; 1.2% of 330,000 active; in the data active = inhibition above about 50%
Target sequence (Q96LD8 whole entry, looked up): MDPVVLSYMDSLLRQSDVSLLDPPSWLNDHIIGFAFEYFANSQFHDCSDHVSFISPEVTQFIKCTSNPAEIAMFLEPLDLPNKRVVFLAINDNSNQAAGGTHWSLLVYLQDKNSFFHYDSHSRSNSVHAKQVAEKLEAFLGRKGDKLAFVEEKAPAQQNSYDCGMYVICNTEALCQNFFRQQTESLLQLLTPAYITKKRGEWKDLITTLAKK
SENP7 block: SENP7 protease inhibitors, primary screen, biochemical, luminescence, uHTS; Sentrin-specific protease 7 (Homo sapiens), Q9BQF6; 1.5% of 330,000 active; inhibition, % at 5 µM; AID 434973, 2010; recombinant SENP7, Z-RLRGG-aminoluciferin luminescence, 40 min;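 active = inhibition above about 50% at the single test dose, limit read from the data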
SENP8 block-2: human SENP8 protease inhibitors, primary screen, biochemical, fluorescence, Nedd8 protein substrate, uHTS; Sentrin-specific protease 8 (Homo sapiens), Q96LD8; recombinant SENP8; inhibition, % at 20 µM; 0.64% of 360,000 active; in the data active = inhibition mostly above about 40%, no sharp cut-off; inactive = mostly below about 27%
SENP1 FRET inh: human SENP1 catalytic domain inhibitors, primary screen, biochemical, FRET, uHTS; recombinant SENP1 catalytic domain, CyPet-SUMO1-YPet FRET cleavage; inhibition, % at 10 µM; 0.21% of 360,000 active; Sentrin-specific protease 1 (Homo sapiens), Q9P0U3;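 active = inhibition at least 30% at 10 µM, raw YFP signal under a set limit, fluorescence ratio 0.5 to 1.5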
Target sequence (Q9P0U3 419-644 limits assumed): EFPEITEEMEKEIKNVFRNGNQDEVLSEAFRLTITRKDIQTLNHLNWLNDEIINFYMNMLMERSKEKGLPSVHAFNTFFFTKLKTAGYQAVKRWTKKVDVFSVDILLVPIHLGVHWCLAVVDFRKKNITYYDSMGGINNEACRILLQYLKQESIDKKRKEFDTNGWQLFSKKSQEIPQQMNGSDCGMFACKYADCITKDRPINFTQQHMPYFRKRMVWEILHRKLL
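Test system: recombinant human SENP1 catalytic domain, His6-tagged / Medium: pH 8 Tris buffer with EDTA, NaCl, BME, BSA, NP40, catalase / Also added: SUMO1 FRET substrate flanked by Cypet and Ypet, 25 nM / Times: 50 min reaction at room temperature / Signal: FRET, CFP and YFP emission / Control set: no-enzyme low control and enzyme-plus-DMSO high control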
SENP1 inh conf: human SENP1 catalytic domain inhibitors, confirmation, biochemical, FRET endpoint, single concentration; shares compounds with SENP1 FRET inh; inhibition, % at 10 µM; 34% of 520 active; recombinant SENP1, CyPet-SUMO1-YPet FRET cleavage; AID 651678, 2012; in the data active = inhibition mostly above about 35%, no sharp cut-off; inactive = mostly below about 32%
SENP1 kinetic: human SENP1 catalytic domain inhibitors, confirmation, biochemical, kinetic FRET, single concentration | AID 651690, 2012 | 26% of 520 active | shares compounds with SENP1 FRET inh | inhibition, % at 10 µM | recombinant SENP1, CyPet-SUMO1-YPet FRET kinetic cleavage; in the data active = inhibition mostly above about 32%, no sharp cut-off; inactive = mostly below about 29%
Large screens that a line does not name were inactive (follow-up assays come after a bar, where shown). Hits are enriched below; roughly 2.9% of the tested compounds scored in any of these assays.

C(=N\Nc1nc2ccccc2[nH]1)/c1ccc2c(c1)OCO2	none (no result: SENP6 inh, SENP8 block-1, SENP7 block)
CC(C)CCNS(=O)(=O)c1ccc(-c2ccc(S(=O)(=O)NCCC(C)C)cc2)cc1	none
Clc1ccccc1N=Nc1ccccn1	SENP8 block-2 57, SENP1 FRET inh 58 (no result: SENP6 inh, HSP90 refold inh, SENP8 block-1, SENP7 block) | SENP1 inh conf inactive | SENP1 kinetic inactive
O=C(O)c1ccc(-c2nc(-c3ccc(Cl)cc3)cs2)cc1	none (no result: SENP6 inh, SENP8 block-1, SENP7 block)
CCCCCCCCN1C(=O)[C@H](CC(=O)N2CCCC2)C[C@@]2(C(=O)OC)CCCCC=C12	none (no result: SENP6 inh, HSP90 refold inh, SENP8 block-1, SENP7 block)
CCN1/C(=C/C=C2/SC(=Nc3cccc4ncccc34)N(C)C2=O)Sc2ccccc21	SENP1 FRET inh 36.6 (no result: SENP6 inh, HSP90 refold inh, SENP8 block-1, SENP7 block) | SENP1 inh conf inactive | SENP1 kinetic inactive
C=C(C1=CCN(S(=O)C(C)(C)C)[C@@H]1CCO)c1ccccc1 (stereo partly drawn)	none (no result: SENP6 inh, HSP90 refold inh, SENP8 block-1, SENP7 block)
Cc1ccc(-c2ccc(SCC(=O)N3CCN(c4ccccc4)CC3)nn2)cc1	SENP1 FRET inh 32.0 | SENP1 inh conf inactive | SENP1 kinetic inactive
Cc1ccc(-c2cn(-c3ccccc3F)c(=S)[nH]2)cc1	none
O=[N+]([O-])c1ccc(N2CCOCC2)cc1NC(c1ccccc1)c1ccccc1	none
Cc1ccc(-c2cc(-c3ccccc3)no2)c(O)c1	none (no result: SENP6 inh, SENP8 block-1, SENP7 block)
O=C(O)c1ccc(N/N=C/c2ccc(-c3ccc(Br)cc3)o2)cc1	none
CCCCNC(=O)c1sc(=S)n(-c2ccccc2OC)c1N	none
Cc1nc2cc(NCc3ccc(Cl)cc3)ccc2n1C	SENP1 FRET inh 31 | SENP1 inh conf inactive | SENP1 kinetic inactive
Cc1cc(C)c2cc(C#N)c(SCC(=O)NCc3ccco3)nc2c1	SENP1 FRET inh 40.6 | SENP1 inh conf inactive | SENP1 kinetic inactive
Cc1sc(-c2ccccn2)nc1OC(=O)c1cccc(Cl)c1Cl	SENP1 FRET inh 36 | SENP1 inh conf inactive | SENP1 kinetic 50
Cn1c(/C(C#N)=C(\O)c2ccc([N+](=O)[O-])s2)nc2ccccc21	SENP1 FRET inh 46.5 | SENP1 inh conf inactive | SENP1 kinetic inactive
N#C/C(C(=O)N1CCOCC1)=C1/SC(Cc2ccccc2)C(=O)N1c1ccccc1 (stereo not drawn)	SENP1 FRET inh 37.4 | SENP1 inh conf inactive | SENP1 kinetic inactive
CC1(C)CC(=O)C=C(c2ccc(-c3ccc4[nH]ccc4c3)cc2)C1=O	SENP1 FRET inh 29 (no result: SENP6 inh, HSP90 refold inh, SENP8 block-1, SENP7 block) | SENP1 inh conf inactive | SENP1 kinetic inactive
NC1=CC(=O)C(=O)c2ccccc21	none (no result: SENP6 inh, HSP90 refold inh, SENP8 block-1, SENP7 block)
CC1(C)CC(=O)C=C(c2ccc(-c3ccccc3)cc2)C1=O	none (no result: SENP6 inh, HSP90 refold inh, SENP8 block-1, SENP7 block)
O=C1CC[C@@H]2C[C@@]3(C[C@@H]4CCN1[C@H]24)Nc1cc([N+](=O)[O-])ccc1NC3=NCc1ccccc1	SENP1 FRET inh 54.8 (no result: SENP6 inh, HSP90 refold inh, SENP8 block-1, SENP7 block) | SENP1 inh conf 42.1 | SENP1 kinetic inactive
COc1ccc([C@H]2CC(=O)C=C(c3cccc(Cl)c3O)C2)cc1OC	SENP1 FRET inh 33.2 (no result: HSP90 refold inh) | SENP1 inh conf 74.0 | SENP1 kinetic 61.7
O=CN1Cc2[nH]c3ccccc3c2N(c2ccc(Cl)cc2)C1=O	SENP1 FRET inh 31 | SENP1 inh conf inactive | SENP1 kinetic inactive

Bioassay records (PubChem BioAssay)
